Reference: ChEMBL document CHEMBL1821649, “Synthesis, characterization of some benzazoles bearing pyridine moiety: search for novel anticancer agents” (2011)

Experiments:
Type in all cases: functional
SW-620 = experiment: Antitumor activity against human SW620 cells after 48 hrs by SRB assay; conditions: SW-620, 48 h
Summary of the method: (§1)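 NCI-60 human cancer cell line panel run under the NCI Drug Evaluation Branch protocol. Compounds were first screened at a single dose. Those meeting preset inhibition thresholds were retested at five 10-fold dilutions. Output was percent growth of treated cells, given as % growth inhibition. GI50, TGI and LC50 values were derived from the five-dose data.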

HCC 2998 = experiment: Antitumor activity against human HCC2998 cells after 48 hrs by SRB assay; conditions: HCC 2998, 48 h
Summary of the method: (§2)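 NCI-60 human tumour cell panel run under the National Cancer Institute Drug Evaluation Branch protocol. Compounds passing a single-dose prescreen were retested on all lines at five 10-fold dilutions. Growth was expressed as percent growth of treated cells. Response parameters were GI50 (molar concentration giving 50% growth inhibition), TGI (total growth inhibition) and LC50 (median lethal concentration).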

Malme-3M = experiment: Antitumor activity against human MALME-3M cells after 48 hrs by SRB assay; summary of the method: as §2
SNB-19 = experiment: Antitumor activity against human SNB19 cells after 48 hrs by SRB assay; conditions: SNB-19, 48 h; summary of the method: as §2
NCI-H522 = experiment: Antitumor activity against human NCI-H522 cells after 48 hrs by SRB assay; conditions: NCI-H522, 48 h; summary of the method: as §2
RPMI-8226 = experiment: Antitumor activity against human RPMI8226 cells after 48 hrs by SRB assay; conditions: RPMI-8226, 48 h; summary of the method: as §2
ACHN = experiment: Antitumor activity against human ACHN cells after 48 hrs by SRB assay; summary of the method: as §2
DU-145 = experiment: Antitumor activity against human DU145 cells after 48 hrs by SRB assay; conditions: DU-145, 48 h; summary of the method: as §2
SK-OV-3 = experiment: Antitumor activity against human SKOV3 cells after 48 hrs by SRB assay; conditions: SK-OV-3, 48 h; summary of the method: as §2
NCI-H322M = experiment: Antitumor activity against human NCI-H322M cells after 48 hrs by SRB assay; summary of the method: as §2
SN12C = experiment: Antitumor activity against human SN12C cells after 48 hrs by SRB assay; summary of the method: as §2
RXF 393 = experiment: Antitumor activity against human RXF393 cells after 48 hrs by SRB assay; conditions: RXF 393, 48 h; summary of the method: as §2
NCI-H23 = experiment: Antitumor activity against human NCI-H23 cells after 48 hrs by SRB assay; conditions: NCI-H23, 48 h; summary of the method: as §2
SF-539 = experiment: Antitumor activity against human SF539 cells after 48 hrs by SRB assay; conditions: SF-539, 48 h; summary of the method: as §2
SF-295 = experiment: Antitumor activity against human SF295 cells after 48 hrs by SRB assay; conditions: SF-295, 48 h; summary of the method: as §2
OVCAR-3 = experiment: Antitumor activity against human OVCAR3 cells after 48 hrs by SRB assay; conditions: OVCAR-3, 48 h; summary of the method: as §2
HOP-92 = experiment: Antitumor activity against human HOP92 cells after 48 hrs by SRB assay; conditions: HOP-92, 48 h; summary of the method: as §2
MOLT-4 = experiment: Antitumor activity against human MOLT4 cells after 48 hrs by SRB assay; conditions: MOLT-4, 48 h; summary of the method: as §2
LOX IMVI = experiment: Antitumor activity against human LOXIMVI cells after 48 hrs by SRB assay; summary of the method: as §2
UACC-257 = experiment: Antitumor activity against human UACC257 cells after 48 hrs by SRB assay; conditions: UACC-257, 48 h; summary of the method: as §1
SK-MEL-2 = experiment: Antitumor activity against human SK-MEL-2 cells after 48 hrs by SRB assay; conditions: SK-MEL-2, 48 h; summary of the method: as §2
[1] = Antitumor activity against human Hs 578T cells after 48 hrs by SRB assay; summary of the method: as §2
OVCAR-8 = experiment: Antitumor activity against human OVCAR8 cells after 48 hrs by SRB assay; conditions: OVCAR-8, 48 h; summary of the method: as §2
MCF7 = experiment: Antitumor activity against human MCF7 cells after 48 hrs by SRB assay; conditions: MCF7, 48 h; summary of the method: as §2
UACC-62 = experiment: Antitumor activity against human UACC62 cells after 48 hrs by SRB assay; conditions: UACC-62, 48 h; summary of the method: as §1
A549 = experiment: Antitumor activity against human A549 cells after 48 hrs by SRB assay; conditions: A549, 48 h; summary of the method: as §2
NCI-H460 = experiment: Antitumor activity against human NCI-H460 cells after 48 hrs by SRB assay; conditions: NCI-H460, 48 h; summary of the method: as §2
HT-29 = experiment: Antitumor activity against human HT-29 cells after 48 hrs by SRB assay; conditions: HT-29, 48 h; summary of the method: as §2
KM12 = experiment: Antitumor activity against human KM12 cells after 48 hrs by SRB assay; conditions: KM12, 48 h; summary of the method: as §2
MDA-MB-435 = experiment: Antitumor activity against human MDA-MB-435 cells after 48 hrs by SRB assay; conditions: MDA-MB-435, 48 h; summary of the method: as §2
SK-MEL-5 = experiment: Antitumor activity against human SK-MEL-5 cells after 48 hrs by SRB assay; conditions: SK-MEL-5, 48 h; summary of the method: as §2
[2] = read-out: LC50 (the source's name)

Cc1cc2nc(-c3c(N)ncc(C#N)c3-c3ccc(Cl)cc3)[nH]c2cc1C
GI50 (SW-620): 32.4 µM | TGI (SW-620): > 100 µM | CC50 (SW-620; [2]): > 100 µM | GI50 (HCC 2998): 20.9 µM | TGI (HCC 2998): > 100 µM | CC50 (HCC 2998; [2]): > 100 µM | GI50 (Malme-3M): 14.5 µM | LC50 (Malme-3M): > 100 µM | TGI (Malme-3M): 78.8 µM | GI50 (SNB-19): 19.5 µM | LC50 (median lethal concentration) (SNB-19): > 100 µM | TGI (SNB-19): 75.6 µM | GI50 (NCI-H522): 4.07 µM | LC50 (NCI-H522): 96.5 µM | TGI (NCI-H522): 27.9 µM | GI50 (RPMI-8226): 5.55 µM | TGI (RPMI-8226): > 100 µM | CC50 (RPMI-8226; [2]): > 100 µM | GI50 (ACHN): 11.1 µM | TGI (ACHN): > 100 µM | CC50 (ACHN; [2]): > 100 µM | GI50 (DU-145): 5.68 µM | TGI (DU-145): 27.1 µM | CC50 (DU-145; [2]): 93.1 µM | GI50 (SK-OV-3): 11.9 µM | LC50 (SK-OV-3): 65.1 µM | TGI (SK-OV-3): 27.9 µM | GI50 (NCI-H322M): 27.7 µM | TGI (NCI-H322M): > 100 µM | CC50 (NCI-H322M; [2]): > 100 µM | GI50 (SN12C): 31 µM | TGI (SN12C): > 100 µM | CC50 (SN12C; [2]): > 100 µM | GI50 (RXF 393): 3.18 µM | TGI (RXF 393): 13.7 µM | CC50 (RXF 393; [2]): 42.6 µM | GI50 (NCI-H23): 8.1 µM | LC50 (NCI-H23): 99.7 µM | TGI (NCI-H23): 30.7 µM | GI50 (SF-539): 2070 nM | TGI (SF-539): 5.78 µM | CC50 (SF-539; [2]): 27 µM | GI50 (SF-295): 10 µM | TGI (SF-295): 27.5 µM | CC50 (SF-295; [2]): 75.6 µM | GI50 (OVCAR-3): 13.9 µM | TGI (OVCAR-3): 76 µM | CC50 (OVCAR-3; [2]): > 100 µM | GI50 (HOP-92): 275 nM | LC50 (HOP-92): 44.2 µM | TGI (HOP-92): 5.23 µM | GI50 (MOLT-4): 100 µM | LC50 (MOLT-4): > 100 µM | TGI (MOLT-4): > 100 µM | GI50 (LOX IMVI): 5.83 µM | TGI (LOX IMVI): 26 µM | CC50 (LOX IMVI; [2]): 80.7 µM | GI50 (UACC-257): 11.4 µM | LC50 (UACC-257): > 100 µM | TGI (UACC-257): 82.6 µM | GI50 (SK-MEL-2): 20.4 µM | LC50 (median lethal concentration) (SK-MEL-2): > 100 µM | TGI (SK-MEL-2): > 100 µM | GI50 [1]: 12 µM | TGI [1]: > 100 µM | CC50 [1, 2]: > 100 µM | GI50 (OVCAR-8): 4.53 µM | LC50 (median lethal concentration) (OVCAR-8): > 100 µM | TGI (OVCAR-8): 29.6 µM | GI50 (MCF7): 9.34 µM | TGI (MCF7): > 100 µM | CC50 (MCF7; [2]): > 100 µM | GI50 (UACC-62): 11 µM | LC50 (UACC-62): > 100 µM | TGI (UACC-62): 53.2 µM | GI50 (A549): 4.17 µM | TGI (A549): 24.9 µM | CC50 (A549; [2]): > 100 µM | GI50 (NCI-H460): 3.04 µM | LC50 (median lethal concentration) (NCI-H460): > 100 µM | TGI (NCI-H460): > 100 µM | GI50 (HT-29): 6.06 µM | TGI (HT-29): > 100 µM | CC50 (HT-29; [2]): > 100 µM | GI50 (KM12): 14.8 µM | TGI (KM12): > 100 µM | CC50 (KM12; [2]): > 100 µM | GI50 (MDA-MB-435): 2620 nM | LC50 (median lethal concentration) (MDA-MB-435): > 100 µM | TGI (MDA-MB-435): > 100 µM | GI50 (SK-MEL-5): 10 µM | LC50 (SK-MEL-5): > 100 µM | TGI (SK-MEL-5): 33.4 µM
